Measurements pooled from the literature.
Protocols differ between the studies behind these lines.

Structure (SMILES)	tested on	assay	test system	setting	endpoint	value
C[C@H]1[C@@H](C(=O)NCc2nc(-c3ccc(C#N)cc3)cs2)CCCN1C(=O)[C@H]1CCO1	–	metabolic stability	male Sprague-Dawley rat, liver microsomes	0.5 µM	microsomal CLint	45 µL/min/mg
CC[C@@H](C)[C@@H](N)C(=O)OC[C@H]1O[C@@](C#N)(c2ccc3c(N)ncnn23)[C@H](O)[C@@H]1O	HEp-2	cell growth or viability, CCK-8	–	5 days	CC50	> 100 µM
CCc1cc(=O)oc2cc(OC(CC)C(=O)c3ccccc3)ccc12 (stereo not shown)	TZM-bl	cell growth or viability, resazurin	–	–	CC50	> 12.5 µM
CC(C)C(=O)OC[C@H]1O[C@@](C#N)(c2ccc3c(N)ncnn23)[C@H](O)[C@@H]1O	HEp-2	cell growth or viability, CCK-8	–	5 days	CC50	81.6 µM
C[C@H]1[C@@H](C(=O)NCc2nc(-c3ccc(C#N)cc3)cs2)CCCN1C(=O)[C@H]1CCC(=O)O1	–	metabolic stability	male Sprague-Dawley rat, liver microsomes	0.5 µM	microsomal CLint	24 µL/min/mg
O=C1CCC(N2C(=O)c3cccc(NCCc4cn(Cc5ccc(-c6nc7cc(-c8ccccc8)ccn7c6Nc6ccc(C(=O)O)cc6)cc5)nn4)c3C2=O)C(=O)N1 (stereo not shown)	MCF7	cell growth or viability	–	72 h	CC50	108 µM
N#C[C@@]1(c2ccc3c(N)ncnn23)O[C@H](COC(=O)c2ccccc2)[C@@H](O)[C@H]1O	HEp-2	cell growth or viability, CCK-8	–	5 days	CC50	79.2 µM
COc1ccc2c(c1)CN(C(=O)CCN1CCC(Cc3ccccc3)CC1)CC[S@@+]2[O-]	–	–	male human, plasma	intravenous, 0.15 mg/kg, healthy volunteers	clearance	223 mL/min
CCONC(=O)N1CCC[C@H](C(=O)NCc2nc(-c3ccccc3)cs2)C1	–	metabolic stability	human, liver microsomes	0.5 µM	microsomal CLint	10 µL/min/mg
Nc1ccn([C@@H]2O[C@H](CO)[C@@H](O)C2(F)F)c(=O)n1	MCF7	cell growth or viability, MTT	–	10 µg/mL, 24 h	viability	20.7%
COCC(=O)N1CCC[C@H](C(=O)NCc2nc(-c3cncnc3)cs2)C1	–	metabolic stability	human, liver microsomes	0.5 µM	microsomal CLint	< 7 µL/min/mg
CC(C)C(=O)OC[C@H]1O[C@@H](n2ccc(NO)nc2=O)[C@H](O)[C@@H]1O	HEp-2	cell growth or viability, CCK-8	–	5 days	CC50	50.1 µM
NC/C(=C\F)COc1cccc(Cn2c(=S)[nH]c(=O)c3[nH]cnc32)c1	Solute carrier organic anion transporter family member 1B3 (SLCO1B3, Homo sapiens, UniProt Q9NPD5)	transporter uptake, inhibitor	–	30 µM	inhibition	< 50%
